Compound activity: PubChem, Broad Institute
PGC1a Ac signal = compounds raising PGC1a acetylation signal, primary screen, PGC1a modulator project, cell-based, U2OS, AlphaScreen, signal-increasing mode; overnight; hit rate 0.21% among 350,000; activation, % at 15.6 µM;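 active = every replicate reaching activation of at least 50%, whatever the mean replicate activation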;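 also: hits raise the AlphaScreen acetylation signal above neutral controls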
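detection = AlphaScreen lysate read | assay system = U2OS cells expressing flag-PGC1a plus GCN5 | input = 7000 cells/well | dosing = one concentration | times = compound overnight at 37 °C, each detection step 1 h RT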
Starred values were filed as active, the others as inactive. Only a sample is shown.

SMILES	PGC1a Ac signal
CCN(CC)C(=O)c1sc(NC(=O)c2ccncc2)c(C(=O)OC)c1C	-52
COc1ccc(CN(Cc2cc3ccc(C)cc3[nH]c2=O)Cc2nnnn2C2CCCC2)cc1	-53
COc1ccccc1CNC(=O)C[C@@H]1CC[C@@H]2[C@H](COC[C@H](O)CN2C(=O)Nc2ccc(Cl)cc2)O1	-56
O=C(CSc1ccc(Cl)cc1)N/N=C/c1ccc([N+](=O)[O-])o1	92*
COC(c1ccccc1)c1nnc(CCC(=O)N(C)C(C2CC2)C2CC2)o1 (stereo unspecified)	-42
O=c1c(Cl)c(Cl)cnn1Cc1nnc(-c2ccc(Cl)cc2)o1	73*
CN(C)S(=O)(=O)c1cc(NC(=O)CN2CCc3ccccc32)ccc1Cl	-75
Nc1ccc(N2CCCCC2)cc1N1CCCCC1	54*
Cc1cccc(CCN(CC(=O)NC(C)(C)C)C(=O)c2csnn2)c1	-47
O=S(=O)(c1ccccc1)c1ncc(C(F)(F)F)cc1Cl	55*
O=C(Nc1c(Cl)ccc2nsnc12)c1ccc([N+](=O)[O-])o1	74*
O=C(NCc1ccc2c(c1)OCO2)c1ccc(NC(=O)C2CCCO2)cc1 (stereo unspecified)	66*
Cc1cc(-c2c(C)[nH]n(-c3ccc(Cl)cc3)c2=O)n(-c2ccccc2)n1	-42
Cc1ccc2nsnc2c1S(=O)(=O)N(Cc1ccco1)Cc1cc2cccc(C)c2[nH]c1=O	-47
COc1ccc(CC2=CC(=O)c3ccccc3C2=O)cc1	128*
Cc1ccccc1-c1nc(C(=O)NCC2CCCO2)cc2c1[nH]c1ccccc12 (stereo unspecified)	61*
O=C(COC(=O)c1ccccc1C(=O)c1ccc(Cl)c([N+](=O)[O-])c1)NC1CC1	94*
CC(C)(C)OC(=O)NC(Cc1ccccc1)C(=O)NCCCC(=O)O (stereo unspecified)	-43
O=C(c1ccc(F)cc1)N1CC(=O)N2[C@H](CO)[C@@H](c3ccc(C#CCC4CCCC4)cc3)[C@@H]2C1	-49
C=C1C(=O)O[C@H]2[C@@H]1CC/C(CO)=C\CC[C@@]1(C)O[C@@H]21	61*
O=c1c2c(nc3c(-c4ccc(Cl)cc4)c[nH]n13)CCCC2	-41
O=C(Cc1ccc(-n2cccc2)cc1)NCc1cccs1	58*
Cc1ccc(Cl)c(Cn2cnc3c(cnn3C(C)(C)C)c2=O)c1F	-48
Cn1c(CN2CCCC2)nc2cc(NC(=O)COc3ccc(Cl)cc3)ccc21	-52
COc1ccc(Cn2nnnc2CN(Cc2cc3ccc(C)cc3[nH]c2=O)C2CCCC2)cc1	-42
SMILES	PGC1a Ac signal
CCOCCCNc1nc2c(c(=O)n(C)c(=O)n2C)n1CCCc1ccccc1	-40
COc1ccc(S(=O)(=O)N(C)C[C@@H]2Oc3ccc(NC(=O)CCN4CCOCC4)cc3C(=O)N([C@H](C)CO)C[C@H]2C)cc1	-50
O=C1c2ccccc2-c2c1cccc2C(=O)N1CCN(C(=O)c2ccco2)CC1	-43
Cc1c(NC(=O)COC(=O)c2ccccc2O)c(=O)n(-c2ccccc2)n1C	-57
C[C@H](CO)N1C[C@H](C)[C@H](CN(C)Cc2ccncc2)OCc2cn(nn2)CCCC1=O	-59
C/C=C(/C)C(=O)O[C@@H]1c2cc(OC)c(OC)c(OC)c2-c2c(cc3c(c2OC)OCO3)C[C@H](C)[C@]1(C)O	167*
Cc1cc2nc(/C=C/c3cccnc3)[nH]c2cc1C	-67
CC(=O)N(c1ccccc1)c1nnc(-c2cnc(C)cn2)s1	-58
O=C(N/N=C/C(Br)=C\c1ccccc1)c1n[nH]c2c1CCC2	91*
O=[N+]([O-])c1ccc(S(=O)(=O)c2cccc(C(F)(F)F)c2)nc1	172*
Cc1cccc(-c2ccc3[nH]c4c(c3c2)CCN2C[C@@H]([C@H](C)O)[C@@H](N(C)C(=O)NC3CCCCC3)C[C@@H]42)c1	-40
COc1ccc2nc(C)cc(N/N=C/c3ccc(F)cc3)c2c1	-94
O=C(NC(=S)Nc1ccccc1N1CCCC1)c1cccs1	-51
CN1c2ccccc2C2(C)CCCC3=Cc4cccc([N+](=O)[O-])c4OC312 (stereo unspecified)	69*
Cc1ccc(NC(=S)c2ccncc2)cc1	66*
C=C(C(=O)c1ccccc1)C(C(=C)C(=O)c1ccccc1)c1ccc(OC)cc1	160*
C[C@@H](C(=O)Nc1cc(C(F)(F)F)ccc1N1CCOCC1)N1C(=O)C2CC=CCC2C1=O (stereo partly specified)	-41
CN(C)C(=O)C[C@@H]1C=C[C@@H](NS(=O)(=O)c2ccccc2)[C@@H](CO)O1	-54
COC(=O)c1ccc2c(c1)C(C)(C)C(/C=C/c1ccc(O)cc1)=[N+]2C	59*
C[C@@H]1CN([C@@H](C)CO)C(=O)CCCn2nncc2CO[C@H]1CN(C)S(=O)(=O)c1ccc(Cl)cc1	-97
C=CC(=O)N1C/C(=C/c2ccc(F)cc2)C(=O)/C(=C\c2ccc(F)cc2)C1	-83
C[C@@H]1CN([C@@H](C)CO)C(=O)CCCn2cc(nn2)CO[C@H]1CN(C)Cc1ccncc1	-51
Cc1cccc(C(=O)Nc2ccc(C(=O)/C=C/c3cccnc3)cc2)c1	-54
Cc1noc(C)c1NC(=O)N[C@H]1C=C[C@H](CC(=O)NCc2ccc(Cl)c(Cl)c2)O[C@H]1CO	-49
COc1ccccc1-c1ccc2c(c1)O[C@@H](CN(C)Cc1ccc3c(c1)OCO3)[C@@H](C)CN([C@H](C)CO)S2(=O)=O	64*
SMILES	PGC1a Ac signal
C=CCc1ccc(OCCCCNC(C)CC)c(OC)c1 (stereo unspecified)	-26
C[C@H]1CN([C@@H](C)CO)C(=O)CCCn2nncc2CO[C@@H]1CN(C)C(=O)Nc1ccccc1	-50
CC(=O)Nc1ccc(NC2=C/C(=N/S(=O)(=O)c3cccs3)c3ccccc3C2=O)cc1	-70
O=C(O)c1cc(O)c2c(c1)C(=O)c1cccc(O)c1C2=O	-67
CCN1CCN(c2nnc(-c3ccccc3)c3ccccc23)CC1	-46
COc1ccccc1NC(=O)/C=C1\SCC(=O)N1C	-93
C[C@H]1CN([C@@H](C)CO)C(=O)Cc2cc(NS(=O)(=O)c3ccc(F)cc3)ccc2O[C@@H]1CN(C)C(=O)Nc1ccc2c(c1)OCO2	-55
CC(=O)Nc1nc(C)c(Oc2ccc(Cl)cc2)c(=O)[nH]1	-45
CCOC(=O)c1ccc(N2C(=O)CC(N3CCC(O)(c4ccc(Br)cc4)CC3)C2=O)cc1 (stereo unspecified)	-47
Cc1c(C(=O)N2CCN(c3ccccn3)CC2)sc2ncnc(N3CCN(c4ccccc4)CC3)c12	-40
COc1ccc(/C=N/NC(=O)c2cccnc2)cc1CN1CCOCC1	-42
CC(Nc1ccccc1)c1cc(Cl)ccc1O (stereo unspecified)	-48
Cc1cccc(-c2ccc(C3[C@@H]4CN(Cc5cccc(F)c5)C[C@H]3N4)cc2)c1 (stereo partly specified)	59*
Cc1ccc(/C=N/N2CCN(Cc3ccccc3)CC2)cc1	-54
CC1CC1C(=O)N(C)CC(=O)Nc1cccc(F)c1 (stereo unspecified)	78*
